Laboratory results published in ChEMBL document CHEMBL4425108, “A Selective and Slowly Reversible Inhibitor of l-Type Amino Acid Transporter 1 (LAT1) Potentiates Antiproliferative Drug Efficacy in Cancer Cells” (J Med Chem, 2016).
Calls of active or inactive are those of the source. The calls are words filed in the database; no cut-off is given here.

Key:
[1] = biological target: T1, Large neutral amino acids transporter small subunit 1 (Homo sapiens, UniProt Q01650); experiment: Drug uptake in human MCF7 cells assessed as LAT1 mediated drug transport per mg of protein at 100 uM measured 30 mins after cold wash by HPLC analysis; assay type: ADME, cell-based; settings: mcf7, 0.5 h
T1 sequence (Q01650 whole entry): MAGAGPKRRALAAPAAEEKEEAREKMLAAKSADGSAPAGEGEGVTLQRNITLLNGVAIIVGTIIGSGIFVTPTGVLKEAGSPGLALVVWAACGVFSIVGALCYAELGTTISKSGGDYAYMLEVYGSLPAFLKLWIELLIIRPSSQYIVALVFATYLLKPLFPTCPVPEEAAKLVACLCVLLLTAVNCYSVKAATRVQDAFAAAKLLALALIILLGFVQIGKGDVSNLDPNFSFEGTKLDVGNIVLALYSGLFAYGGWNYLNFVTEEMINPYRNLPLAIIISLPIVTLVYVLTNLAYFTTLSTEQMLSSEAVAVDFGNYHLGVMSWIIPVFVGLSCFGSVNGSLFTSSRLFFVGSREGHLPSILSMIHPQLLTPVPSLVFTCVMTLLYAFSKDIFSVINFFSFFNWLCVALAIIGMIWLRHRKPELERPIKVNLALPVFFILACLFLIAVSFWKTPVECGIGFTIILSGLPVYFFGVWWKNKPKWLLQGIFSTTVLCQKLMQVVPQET
Summary of the method: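 MCF-7 monolayers were incubated with 100 µM compound in HBSS at 37 °C for 5 or 30 min. Cells got three washes with ice-cold or warm (37 °C) HBSS; in the warm 30 min arm they were washed after 5 min and again after 30 min. Lysates (0.1 M NaOH) were quantified by HPLC-UV against a spiked lysate standard curve and normalised to protein (Bio-Rad assay).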

[2] = Metabolic stability in mouse liver S9 fraction at 37 degreeC in presence of NADPH regenerating system measured after 2 hrs by HPLC analysis; assay type: ADME, subcellular; settings: s9, 2 h
[3] = fCmax in mouse liver at 23 umol/kg, ip administered as bolus by LC-MS analysis; assay type: ADME, organism-based; settings: in vivo
Summary of the method: (§1)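 Male mice (25 ± 5 g) dosed i.p. as a bolus at 23 µmol/kg in DMSO/hydroxypropyl-β-cyclodextrin/saline vehicle, sampled at time points 10–480 min; plasma and tissue homogenates (1:3 water) analysed by LC-MS. […] Mean ± SEM.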

[4] = fCmax in mouse heart at 23 umol/kg, ip administered as bolus by LC-MS analysis; assay type: ADME, organism-based; settings: in vivo; summary of the method: as §1
[5] = Tmax in mouse liver at 23 umol/kg, ip administered as bolus by LC-MS analysis; assay type: ADME, organism-based
Summary of the method: (§2)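 Adult male mice (25 ± 5 g) given a single i.p. bolus of 23 µmol/kg, dosing solution 1.36 mM in 10% (v/v) DMSO, 20% (w/v) hydroxypropyl-β-cyclodextrin, 0.9% NaCl in water. Decapitation at time points 10–480 min; plasma, brain, liver, prostate, kidney, heart collected. Acetonitrile precipitation with repaglinide internal standard, LC-MS (ESI positive). tmax and t½β taken from concentration-time data; mean ± SEM, n=3.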

[6] = Terminal half life in mouse prostate at 23 umol/kg, ip administered as bolus by LC-MS analysis; assay type: ADME, organism-based, Prostate gland; settings: read-out: beta t1/2; summary of the method: as §2
[7] = biological target: Large neutral amino acids transporter small subunit 1 (Mus musculus, UniProt Q9Z127); experiment: Ratio of Kin for L-leucine to Kin for test compound for LAT1-mediated drug uptake in mouse brain; assay type: ADME, tissue-based; settings: in vivo
Sequence of Large neutral amino acids transporter small subunit 1 (Mus musculus, UniProt Q9Z127) (Q9Z127 whole entry, the tested form may be a part): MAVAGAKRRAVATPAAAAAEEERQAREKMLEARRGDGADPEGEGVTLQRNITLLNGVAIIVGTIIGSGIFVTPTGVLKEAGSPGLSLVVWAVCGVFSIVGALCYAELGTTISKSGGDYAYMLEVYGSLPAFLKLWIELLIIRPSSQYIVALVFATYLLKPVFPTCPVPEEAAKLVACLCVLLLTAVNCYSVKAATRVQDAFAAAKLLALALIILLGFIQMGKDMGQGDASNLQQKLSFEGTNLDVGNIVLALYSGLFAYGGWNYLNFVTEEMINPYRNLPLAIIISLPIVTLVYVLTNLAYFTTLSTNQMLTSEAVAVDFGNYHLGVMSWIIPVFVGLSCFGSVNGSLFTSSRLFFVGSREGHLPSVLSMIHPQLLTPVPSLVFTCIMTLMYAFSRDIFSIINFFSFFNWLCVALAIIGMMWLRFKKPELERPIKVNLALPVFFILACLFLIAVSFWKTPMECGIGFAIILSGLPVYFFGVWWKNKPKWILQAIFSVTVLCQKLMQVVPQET
Summary of the method: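 In situ brain perfusion in anaesthetised adult male mice (ketamine/xylazine i.p.) via right common carotid at 2.5 mL/min, 37 °C. Perfusate was 0.157 µM [14C]-L-leucine for 30 s or 100 µM test compound for 60 s, then 2 s drug-free buffer at 4 °C. Kin = Qtot/(Cpf × T). Mean ± SD, n=3-4.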

[8] = Plasma concentration in mouse at 23 umol/kg, ip measured after 180 mins; assay type: ADME, organism-based
[9] = biological target: T1, Large neutral amino acids transporter small subunit 1; experiment: Binding affinity to LAT1 in human MCF7 cells at 100 uM after 30 mins by HPLC analysis; assay type: cell-based
Summary of the method: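 MCF-7 cells given 25-400 µM compound in pre-warmed HBSS (pH 7.4) at 37 °C for 30 min, washed three times with ice-cold HBSS, lysed in 0.1 M NaOH. Lysate quantified by HPLC-UV against a standard curve spiked into cell lysate. Amount normalised to protein (Bio-Rad assay, nmol/mg protein). n=3.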

Drug uptake [1]: 2.63 nmol/mg
Stability [2]: Stable
fCmax [3]: 0.38 nmol/g
fCmax [4]: 0.08 nmol/g
Tmax [5]: 10 min
half-life [6]: 12 min
Ratio [7]: 156
concentration at 3 h [8]: 230 nM
Activity [9]: Active
Structure (SMILES): CNC(=O)COc1ccc(-c2c(C#N)c(NC(=O)c3cccc(C[C@H](N)C(=O)O)c3)n3c(nc4ccccc43)c2C#N)cc1
